Measured values reported in publication PMC11605132 (eClinicalMedicine, 2024).
“Also recorded” adds a separate entry of the source. Like-named read-outs stand apart in the source and are kept apart here.

Assays:
healthy volunteers = conditions: cited from earlier work
patients with AIS [1] = assay: All adverse events, AMFIS phase II trial; type: in vivo, human
Method in brief: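 Double-blind, 2:1 stratified block randomization by age (<75, 75–90 years) against a placebo vial of 50 mg D-mannitol. Patients were aged 20–90 with new DWI lesions and treated within 24 h of onset. AEs were monitored from infusion start to 3 days after the intervention ended, with close blood-pressure watch. Severity was graded on five levels (mild to death), and an independent committee judged causality.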

patients with AIS [2] = assay: NIHSS score, primary efficacy endpoint, AMFIS trial; type: in vivo, human
Method in brief: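 Trained stroke neurologists scored NIHSS at baseline, 8, 24 and 72 h after infusion start, and on Day 7, keeping the same examiner per patient where possible. Least square means with 95% CI came from generalized estimating equations. Fixed effects were treatment, time point and treatment×time, with baseline NIHSS as covariate. The same model compared the pulsed and continuous-pulsed groups.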

[3] = type: in vivo; conditions: human, plasma, 9 ng/kg/min, mean ± SD
patients with AIS [4] = assay: Intracerebral hemorrhage on CT and MRI, AMFIS trial; type: in vivo, human; conditions: Day 1 to Day 90
Method in brief: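 Patients (20–90 years, new DWI lesion, treated within 24 h of onset) were randomized 2:1 to adrenomedullin or a D-mannitol placebo under double-blind conditions. Non-contrast CT was performed at 24 h and on Day 7, and MRI on Day 90.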

[5] = patients receiving adrenomedullin, n=40

## CC[C@H](C)[C@H](NC(=O)[C@H](CCC(N)=O)NC(=O)[C@H](Cc1c[nH]cn1)NC(=O)[C@H](C)NC(=O)[C@H](CC(C)C)NC(=O)[C@H](CCCCN)NC(=O)[C@H](CCC(N)=O)NC(=O)[C@@H](NC(=O)[C@@H](NC(=O)[C@@H]1CSSC[C@H](NC(=O)CNC(=O)[C@H](Cc2ccccc2)NC(=O)[C@H](CO)NC(=O)[C@H](CCCNC(=N)N)NC(=O)[C@H](CC(C)C)NC(=O)CNC(=O)[C@H](CCC(N)=O)NC(=O)[C@H](Cc2ccccc2)NC(=O)[C@H](CC(N)=O)NC(=O)[C@H](CC(N)=O)NC(=O)[C@H](CCSC)NC(=O)[C@H](CO)NC(=O)[C@H](CCC(N)=O)NC(=O)[C@H](CCCNC(=N)N)NC(=O)[C@@H](N)Cc2ccc(O)cc2)C(=O)N[C@@H](CCCNC(=N)N)C(=O)N[C@@H](Cc2ccccc2)C(=O)NCC(=O)N[C@@H]([C@@H](C)O)C(=O)N1)[C@@H](C)O)C(C)C)C(=O)N[C@@H](Cc1ccc(O)cc1)C(=O)N[C@@H](CCC(N)=O)C(=O)N[C@@H](Cc1ccccc1)C(=O)N[C@H](C(=O)N[C@@H](CC(=O)O)C(=O)N[C@@H](CCCCN)C(=O)N[C@@H](CC(=O)O)C(=O)N[C@@H](CCCCN)C(=O)N[C@@H](CC(=O)O)C(=O)N[C@@H](CC(N)=O)C(=O)N[C@H](C(=O)N[C@@H](C)C(=O)N1CCC[C@H]1C(=O)N[C@@H](CCCNC(=N)N)C(=O)N[C@@H](CO)C(=O)N[C@@H](CCCCN)C(=O)N[C@H](C(=O)N[C@@H](CO)C(=O)N1CCC[C@H]1C(=O)N[C@@H](CCC(N)=O)C(=O)NCC(=O)N[C@@H](Cc1ccc(O)cc1)C(N)=O)[C@@H](C)CC)C(C)C)[C@@H](C)O [adrenomedullin]
Healthy volunteers
  half-life: < 1 h
Healthy volunteers; dose of 9 ng/kg/min
  blood levels of adrenomedullin: 0.01 to 0.02 ng/mL
Healthy volunteers; healthy volunteers
  severe adverse events: no severe adverse events
Patients with AIS [1]; C/P-AM
  patients with AEs, n (%, 95% CI): 14
Patients with AIS [1]; P-AM
  patients with AEs, n (%, 95% CI): 11
Patients with AIS [1]; adrenomedullin group, n=40
  cases of drop in blood pressure: 10.0%
  cases of low blood pressure: 2.5%
Patients with AIS [1]; first-half and second-half cohorts
  life-threatening AEs or death: No life-threatening AEs or death were reported
Patients with AIS [1]; in vivo
  Laboratory tests: no clinically significant changes
Patients with AIS [1]; non-severe, non-embolic AIS
  tolerability: well tolerated
Patients with AIS [1]; [5]
  SAEs related to the intervention: Neither intervention-related serious adverse events nor severe adverse events were observed; also recorded: no “SAEs related to the intervention” were reported; also recorded: No SAEs were observed
  Severe AEs (grade 3): observed only in the placebo group
Patients with AIS [2]; 7-day, AM minus placebo, GEE model
  Intergroup difference in NIHSS changes, LSM (95% CI): 0.32 (−0.91–1.56)
Patients with AIS [2]; 7-day, AM n=40, GEE model
  NIHSS changes from pre-treatment, LSM (SE; 95% CI in text): −0.76
Patients with AIS [2]; 7-day, C/P-AM minus P-AM, GEE
  Intergroup difference in NIHSS changes, LSM (95% CI): 0.67 (−0.64–1.98)
Patients with AIS [2]; 7-day, C/P-AM, GEE, dose-finding analysis
  NIHSS changes from pre-treatment, LSM (SE; 95% CI in text): −0.42
Patients with AIS [2]; 7-day, P-AM, GEE, dose-finding analysis
  NIHSS changes from pre-treatment, LSM (SE; 95% CI in text): −1.08
Patients with AIS [2]; 8-h, AM minus placebo, GEE model
  Intergroup difference in NIHSS changes, LSM (95% CI): 0.25 (−0.24–0.74)
Patients with AIS [2]; 8-h, C/P-AM minus P-AM, GEE
  Intergroup difference in NIHSS changes, LSM (95% CI): 0.52 (−0.12–1.16)
Patients with AIS [2]; 24-h, AM minus placebo, GEE model
  Intergroup difference in NIHSS changes, LSM (95% CI): 0.15 (−0.46–0.75)
Patients with AIS [2]; 24-h, C/P-AM minus P-AM, GEE
  Intergroup difference in NIHSS changes, LSM (95% CI): 0.62 (−0.29–1.53)
Patients with AIS [2]; 72-h, AM minus placebo, GEE model
  Intergroup difference in NIHSS changes, LSM (95% CI): 0.35 (−0.93–1.63)
Patients with AIS [2]; 72-h, C/P-AM minus P-AM, GEE
  Intergroup difference in NIHSS changes, LSM (95% CI): 0.32 (−1.09–1.72)
Patients with AIS [2]; C/P-AM
  mean change in the NIHSS score from pre-treatment to Day 7: −0.45
  median change in the NIHSS score from pre-treatment to Day 7: −0.5
Patients with AIS [2]; P-AM
  mean change in the NIHSS score from pre-treatment to Day 7: −1.05
  median change in the NIHSS score from pre-treatment to Day 7: −1
Patients with AIS [2]; in vivo
  efficacy on NIHSS scores: not demonstrated
Patients with AIS [2]; [5]
  mean change in the NIHSS score from pre-treatment to Day 7: −0.75
  median change in the NIHSS score from pre-treatment to Day 7: −1.00
[3]; C/P-AM
  Cmax: 0.061 ng/mL
[3]; P-AM
  Cmax: 0.0442 ng/mL
Patients with AIS [4]
  intracerebral hemorrhage on CT and MRI: no intracerebral hemorrhage was observed
